Active and inactive are the calls of the source. The rule behind the calls is not given here.
Columns and labels:
[1] = molecular target: Tubulin (Homo sapiens) (UniProt P68371+Q9H4B7+P0DPH7+P68366+Q13509+Q71U36+P04350+Q3ZCM7+P07437+P68363+Q9BQE3+Q6PEY2+Q13885+Q9BVA1+Q9BUF5); assay: Induction of microtubule disruption in human HeLa cells assessed as multipolarization of spindle at 5 times IC50 incubated for 18 hrs by indirect immunofluorescence analysis relative to vehicle-treated control; type: cell-based
Summary of the method: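 Mitotic spindles and microtubules were imaged by indirect immunofluorescence with a β-tubulin antibody and compared with vehicle-treated cells.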

[2] = molecular target: Tubulin (Bos taurus) (UniProt Q6B856+Q862L2+Q862F3); assay: Displacement of [3H]colchicine from tubulin in bovine brain homogenate at 1 uM incubated for 10 mins by DEAE-cellulose filter assay; type: tissue-based
[3] = tested on: CCRF-CEM; assay: Cytotoxicity against human CCRF-CEM cells assessed as growth inhibition after 48 hrs by SRB assay; type: functional
[4] = tested on: MOLT-4; assay: Cytotoxicity against human MOLT4 cells assessed as growth inhibition after 48 hrs by SRB assay; type: functional; conditions: MOLT-4, 48 h
[5] = tested on: SR; assay: Cytotoxicity against human SR cells assessed as growth inhibition after 48 hrs by SRB assay; type: functional
[6] = tested on: A549; assay: Cytotoxicity against human A549 cells assessed as growth inhibition after 48 hrs by SRB assay; type: functional; conditions: A549, 48 h
[7] = tested on: EKVX; assay: Cytotoxicity against human EKVX cells assessed as growth inhibition after 48 hrs by SRB assay; type: functional
[8] = tested on: HOP-62; assay: Cytotoxicity against human HOP62 cells assessed as growth inhibition after 48 hrs by SRB assay; type: functional; conditions: HOP-62, 48 h
[9] = tested on: HOP-92; assay: Cytotoxicity against human HOP92 cells assessed as growth inhibition after 48 hrs by SRB assay; type: functional; conditions: HOP-92, 48 h
[10] = tested on: NCI-H226; assay: Cytotoxicity against human NCI-H226 cells assessed as growth inhibition after 48 hrs by SRB assay; type: functional; conditions: NCI-H226, 48 h
[11] = tested on: NCI-H322M; assay: Cytotoxicity against human NCI-H322M cells assessed as growth inhibition after 48 hrs by SRB assay; type: functional
[12] = tested on: NCI-H522; assay: Cytotoxicity against human NCI-H522 cells assessed as growth inhibition after 48 hrs by SRB assay; type: functional; conditions: NCI-H522, 48 h
[13] = tested on: HCT-116; assay: Cytotoxicity against human HCT116 cells assessed as growth inhibition after 48 hrs by SRB assay; type: functional; conditions: HCT-116, 48 h
[14] = tested on: HCT-15; assay: Cytotoxicity against human HCT15 cells assessed as growth inhibition after 48 hrs by SRB assay; type: functional; conditions: HCT-15, 48 h
[15] = tested on: SF-268; assay: Cytotoxicity against human SF268 cells assessed as growth inhibition after 48 hrs by SRB assay; type: functional; conditions: SF-268, 48 h
[16] = tested on: SF-295; assay: Cytotoxicity against human SF295 cells assessed as growth inhibition after 48 hrs by SRB assay; type: functional; conditions: SF-295, 48 h
[17] = tested on: SNB-19; assay: Cytotoxicity against human SNB19 cells assessed as growth inhibition after 48 hrs by SRB assay; type: functional; conditions: SNB-19, 48 h
[18] = tested on: LOX IMVI; assay: Cytotoxicity against human LOXIMVI cells assessed as growth inhibition after 48 hrs by SRB assay; type: functional
[19] = tested on: Malme-3M; assay: Cytotoxicity against human MALME-3M cells assessed as growth inhibition after 48 hrs by SRB assay; type: functional
[20] = tested on: MDA-MB-435; assay: Cytotoxicity against human MDA-MB-435 cells assessed as growth inhibition after 48 hrs by SRB assay; type: functional, cell-based
[21] = tested on: SK-MEL-5; assay: Cytotoxicity against human SK-MEL-5 cells assessed as growth inhibition after 48 hrs by SRB assay; type: functional; conditions: SK-MEL-5, 48 h
[22] = tested on: IGROV-1; assay: Cytotoxicity against human IGROV1 cells assessed as growth inhibition after 48 hrs by SRB assay; type: functional; conditions: IGROV-1, 48 h
[23] = tested on: OVCAR-3; assay: Cytotoxicity against human OVCAR3 cells assessed as growth inhibition after 48 hrs by SRB assay; type: functional; conditions: OVCAR-3, 48 h
[24] = tested on: OVCAR-4; assay: Cytotoxicity against human OVCAR4 cells assessed as growth inhibition after 48 hrs by SRB assay; type: functional; conditions: OVCAR-4, 48 h
[25] = tested on: A498; assay: Cytotoxicity against human A498 cells assessed as growth inhibition after 48 hrs by SRB assay; type: functional; conditions: A498, 48 h
[26] = tested on: CAKI-1; assay: Cytotoxicity against human Caki1 cells assessed as growth inhibition after 48 hrs by SRB assay; type: functional; conditions: CAKI-1, 48 h
[27] = tested on: UO-31; assay: Cytotoxicity against human UO31 cells assessed as growth inhibition after 48 hrs by SRB assay; type: functional; conditions: UO-31, 48 h
[28] = tested on: DU-145; assay: Cytotoxicity against human DU145 cells assessed as growth inhibition after 48 hrs by SRB assay; type: functional; conditions: DU-145, 48 h
[29] = tested on: MCF7; assay: Cytotoxicity against human MCF7 cells assessed as growth inhibition after 48 hrs by SRB assay; type: functional; conditions: MCF7, 48 h
[30] = tested on: Hs-578T; assay: Cytotoxicity against human Hs 578T cells assessed as growth inhibition after 48 hrs by SRB assay; type: functional
[31] = tested on: SK-OV-3; assay: Relative ratio of IC50 for human SKOV3 cells expressing MDR1-M6/6 to IC50 for human SKOV3 cells; type: functional
Summary of the method: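 Rr is the IC50 in Pgp-expressing SK-OV-3 MDR1-M6/6 cells divided by the IC50 in parental SK-OV-3 cells. Both IC50s come from the SRB assay, averaging three independent experiments run in triplicate.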

[32] = tested on: Tubulin (Rattus norvegicus); assay: Induction of microtubule depolymerization in rat A10 cells at 2 times EC50 incubated for 18 hrs by indirect immunofluorescence analysis

For `COc1ccc(N(C)c2ncnc3occ(C)c23)cc1`, the Activity [1] was “Active”, the inhibition [2] was 71% and the GI50 [3] was less than 10 nM. For the same compound, the GI50 [4] was less than 10 nM, the GI50 [5] was less than 10 nM and the GI50 [6] was less than 10 nM. The GI50 [7] was less than 10 nM, the GI50 [8] was 18.4 nM and the GI50 [9] was 62.5 nM. It also gave a GI50 [10] of less than 10 nM, a GI50 [11] greater than 100000 nM and a GI50 [12] of less than 10 nM. The GI50 [13] was less than 10 nM, the GI50 [14] was less than 10 nM and the GI50 [15] was 10.1 nM. For the same compound, the GI50 [16] was less than 10 nM, the GI50 [17] was less than 10 nM and the GI50 [18] was less than 10 nM. For the same compound, the GI50 [19] was 38.7 nM, the GI50 [20] was less than 10 nM and the GI50 [21] was less than 10 nM. The GI50 [22] was less than 10 nM, the GI50 [23] was less than 10 nM and the GI50 [24] was less than 10 nM. It also gave a GI50 [25] of less than 10 nM, a GI50 [26] of less than 10 nM and a GI50 [27] of less than 10 nM. It also gave a GI50 [28] of less than 10 nM, a GI50 [29] of less than 10 nM and a GI50 [30] of less than 10 nM. The “Ratio IC50” value [31] was 1.1 and the Activity [32] was “Active”.

Source: ChEMBL document CHEMBL4477200, “Design, Synthesis, and Preclinical Evaluation of 4-Substituted-5-methyl-furo[2,3-d]pyrimidines as Microtubule Targeting Agents That Are Effective against Multidrug Resistant Cancer Cells” (J Med Chem, 2016)
